An excerpt weighted towards active compounds, which were near 2% of everything screened.
NR2E3 ag-1: activates human photoreceptor nuclear receptor NR2E3; inhibition of corepressor binding, % at 4.78 µM; Q9Y5X4; 320,000 compounds, 0.12% hits; GST-NR2E3/biotin-RetCOR TR-FRET, 1536-well; AID 2300;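 active means percent inhibition above the cutoff of mean plus 3 SD of all tested compounds, set per screening campaign, cut at about 20% in these data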;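 further: 0% = DMSO wells and 100% = biotin wells as full block of FRET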
Target sequence (Q9Y5X4 whole entry, looked up): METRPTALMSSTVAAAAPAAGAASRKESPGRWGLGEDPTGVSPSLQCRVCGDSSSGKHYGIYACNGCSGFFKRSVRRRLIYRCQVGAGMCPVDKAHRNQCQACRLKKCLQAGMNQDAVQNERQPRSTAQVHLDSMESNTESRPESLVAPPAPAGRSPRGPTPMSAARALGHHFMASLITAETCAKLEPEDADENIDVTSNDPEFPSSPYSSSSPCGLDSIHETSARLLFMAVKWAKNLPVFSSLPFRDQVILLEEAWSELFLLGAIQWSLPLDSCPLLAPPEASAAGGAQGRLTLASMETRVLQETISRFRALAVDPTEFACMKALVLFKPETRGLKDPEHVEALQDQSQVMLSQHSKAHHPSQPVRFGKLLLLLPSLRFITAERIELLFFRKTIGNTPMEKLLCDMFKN
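System: GST-NR2E3 and biotin-RetCOR proteins; probe or stimulus: 7 nM biotin-RetCOR; doses: compound at 4.8 µM, single dose; schedule: Compound–protein incubation for 5 h at 4 °C; detection: time-resolved FRET; read-out: percent inhibition; controls: biotin wells as high control, 0.6% DMSO wells as low control; format: 1536-well plates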
T cell modulator: T cell immune modulation candidate; 330,000 compounds, 0.068% hits; AID 2052; response (vesicle binding), % at 7 µM; 2C CD8+ T cell-vesicle binding, flow cytometry; active compounds read low;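 active means response, share of CD8 T cells binding vesicles, and their 90th percentile fluorescence all below set limits, cut at about 80% in these data, passing the limit was not always enough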;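 further: values below 100% mean blocked vesicle binding to the CD8+ T cells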
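Test system: purified 2C TCR transgenic mouse naive CD8+ T cells. Probe or stimulus: QL9-peptide-loaded Drosophila micro-vesicles bearing Ld, ICAM-1 and B7-1. Incubation: binding step 1.5 h, 37 °C, antibody labelling 20 min, ice. Measured by: flow cytometry of vesicle-bound cells.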
Myeloid diff MLP: promotes myeloid progenitor differentiation. 360,000 compounds, 1% hits. calls only at 10 µM. ER-HoxA9 myeloid progenitors, lysozyme-GFP differentiation, flow cytometry;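 active means normalized GFP-positive differentiation at or above the plate's own cutoff, the solvent-only control mean plus 3 SD; inconclusive means no clear call, values can overlap the other calls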;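 further: cells exposed to compound for four days before flow analysis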
FXN GAA850 act: frataxin GAA850 promoter activation; HEK293 lucGAA850 FXN promoter luciferase reporter, 24 h; percent of 10 µM SAHA response; activation, % at 6 µM; 360,000 compounds, 0.56% hits;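 active means activation above the average of all compounds screened plus 3 SD, cutoff fixed separately per campaign, cut at about 7.5% in these data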;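 further: 0% = DMSO wells and 100% = 10 µM SAHA wells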
NR2E3 ag-2: agonists of human NR2E3 nuclear receptor. Q9Y5X4. CHO-S Gal4-NCOR/VP16-NR2E3 two-hybrid, luciferase. inhibition of corepressor binding, % at 3.98 µM. 360,000 compounds, 0.35% hits. AID 602229;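 active means inhibition above the mean of all tested compounds plus 3 SD, cut at about 70% in these data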;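 further: 0% = DMSO with NR2E3 transfected cells and 100% = cells lacking NR2E3 construct; higher means lower luciferase signal from less NR2E3 corepressor binding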
NR2E3 ag confirm: confirmation of human NR2E3 agonists. inhibition, % at 3.98 µM. shares compounds with NR2E3 ag-2. 2,300 compounds, 51% hits. AID 624378. CHO-S mammalian two-hybrid NR2E3-NCOR, luciferase luminescence;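 active means average inhibition above a cutoff equal to the mean inhibition of all tested compounds plus one SD, cut at about 70% in these data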;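 further: 0% = DMSO in NR2E3 cells and 100% = DMSO in cells lacking NR2E3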
GAL4-VP16 luc: GAL4-VP16 reporter inhibition in NR2E3 agonist counterscreen. shares compounds with NR2E3 ag-2. CHO-S GAL4-VP16 luciferase reporter, luminescence. inhibition, % at 3.98 µM. 2,300 compounds, 29% hits;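 active means mean inhibition above a cutoff equal to the average over all tested compounds plus one standard deviation, cut at about 70% in these data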;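 further: luciferase from a UAS reporter driven by GAL4-VP16 transactivation; 0% = DMSO with VP16-transfected cells and 100% = DMSO with cells lacking VP16; higher means less reporter light so more repression of VP16 activity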
Active calls of the source: *; i = inactive; ? = inconclusive; . = not tested or not shown; + = active, no number.

SMILES	NR2E3 ag-1	T cell modulator	Myeloid diff MLP	FXN GAA850 act	NR2E3 ag-2	NR2E3 ag confirm	GAL4-VP16 luc
Cc1ccc(CN2CC(N3CCC(c4ccccc4)CC3)CS2(=O)=O)cc1 (configuration not stated)	.	.	i	.	-9.4	.	.
Cc1ccc(CSc2nnc([C@@H]3CCCN3C(=O)OC(C)(C)C)o2)cc1	2.3	722.8	i	0.7	11.7	.	.
O=c1cc(C(F)(F)F)[nH]c2ccc(OC(F)(F)F)cc12	0.9	714.8	i	1.2	78.9*	99.7*	72.9*
Cc1nc(SCC(=O)Nc2nccs2)c(C#N)c(C)c1C	5.6	364.2	i	-5.1	6.4	.	.
Cc1nc2ccc(NS(=O)(=O)c3ccc(Br)cc3)cc2s1	1.1	884.9	i	-0.6	84.9*	96.9*	76.1*
OCC1OC(n2cnc3c(NCc4ccccc4O)ncnc32)C(O)C1O (configuration not stated)	.	.	.	0.6	71.6*	51.4	48.7
CCCCCc1ccc(CC(=O)Nn2c(C)nc3ccccc3c2=O)cc1	0.4	275.2	.	-0.6	63.6	75.8*	70.0
Cc1ccccc1NC1=C/C(=N\S(=O)(=O)c2cccs2)c2ccccc2C1=O	5.2	270.4	?	-16.2	54.7	99.6*	99.1*
Cc1cccc(C)c1NC(=O)c1csc(COCCO)n1	.	.	i	0.0	-12.8	.	.
COc1ccc(NS(=O)(=O)c2ccc(N3CCOCC3)c(N)c2)cc1	3.7	436.6	i	-2.0	84.7*	90.0*	77.9*
CC(C)(C)c1ccc(C(=O)N2CCC2(C)C(=O)Nc2cccc(C#N)c2)cc1 (configuration not stated)	.	.	i	-2.5	51.9	4.1	33.0
O=C(Nc1ccc(S(=O)(=O)N2CCN(Cc3ccccc3)CC2)cc1)c1cnccn1	3.2	330.9	i	-4.2	61.0	86.0*	71.3*
COc1ccc(Cl)c2sc(N(CCN(C)C)C(=O)CCS(=O)(=O)c3ccc(C)cc3)nc12	-1.7	148.7	i	1.2	16.1	.	.
Cc1onc(-c2ccccc2)c1C(=O)Nc1nnc(C(C)C)s1	0.2	579.4	i	1.8	-39.3	.	.
CC(=O)c1ccc(S(=O)(=O)N2CCN(c3ccnc4cc(Cl)ccc34)CC2)cc1	.	.	i	-1.9	59.1	62.4	54.2
CCOC(=O)N1CCN(C(=O)c2cc(COc3ccc4ncccc4c3)on2)CC1	3.7	173.3	i	1.0	65.0	82.9*	75.8*
Cn1nnnc1Sc1c(Cl)cccc1[N+](=O)[O-]	0.8	931.5	i	0.0	7.3	.	.
Nc1ccc(-c2nc3ccc(N)cc3[nH]2)cc1	-11.9	625.6	i	-1.7	-30.8	.	.
Cc1cc(/C=N\NC(=O)CC(=O)NC2CCCCC2)c(C)n1-c1cccc(Cl)c1Cl	2.0	301.9	i	4.3	14.9	.	.
Clc1ccc(-c2nnc(CSc3nnc(-c4cccs4)n3Cc3ccccc3)o2)cc1	0.2	117.0	i	-1.5	74.3*	87.7*	74.1*
CCOC(=O)CC1Sc2ccccc2NC1=S (configuration not stated)	-3.6	258.9	i	-0.2	-18.0	.	.
NC(=S)N/N=C/c1c(O)ccc2ccccc12	-1.9	340.1	i	-0.7	74.9*	1.5	9.9
Cc1cc(C)cc(NC(=O)CCc2nc3sc4c(c3c(=O)[nH]2)CCCC4)c1	1.1	190.0	i	0.2	83.9*	96.2*	16.1
CC1(C(=O)NS(=O)(=O)c2ccc(Cl)cc2)CCN1C(=O)C1(c2ccc(Cl)cc2)CCC1 (configuration not stated)	.	.	i	1.3	23.5	.	.
COc1ccc(-c2nc3c4ccccc4ccn3c2Cc2ccccc2)cc1OC	.	.	i	.	-88.0	.	.
SMILES	NR2E3 ag-1	T cell modulator	Myeloid diff MLP	FXN GAA850 act	NR2E3 ag-2	NR2E3 ag confirm	GAL4-VP16 luc
OC(c1ccc(F)cc1)c1nc(-c2ccncc2)cs1 (configuration not stated)	.	.	i	-1.9	79.1*	83.2*	71.0*
O[C@@H]1CN(Cc2ccc(-n3cccn3)cc2)CC[C@H]1N1CCN(c2ccccc2F)CC1	3.2	124.3	i	-0.4	42.7	.	.
S=C(NN=C(c1ccccc1)c1ccccn1)N(Cc1ccccn1)Cc1ccccn1	.	.	?	-10.6	92.2*	99.6*	78.7*
CCN(CC(=O)NCc1ccc(Cl)cc1)C(=O)c1ccc2cc(OC)ccc2c1	8.2	263.9	i	0.2	51.0	28.2	61.3
Cc1ccc(C(=O)Sc2cccccc2=O)cc1	-2.5	114.2	?	-14.5	101.1*	-21.6	-82.4
COc1ccc(S(=O)(=O)N(C)C)cc1NC(=O)c1ccc(OCC(=O)N2CCOCC2)c(OC)c1	-3.3	235.2	i	-0.8	14.6	.	.
COC(=O)Cc1c(C)c2ccc(OC3CCCCC3=O)c(C)c2oc1=O (configuration not stated)	0.2	313.5	i	3.9	72.0*	40.0	42.0
CCN1CCN(C(=O)c2cc(COc3c(C)cccc3C)on2)CC1	1.4	616.1	i	-0.4	-21.6	.	.
Cc1csc2c(N3CCN(C(=O)Nc4ccc(OC(F)(F)F)cc4)CC3)ncnc12	0.8	264.4	i	1.6	62.6	90.1*	71.2*
CCOc1ccccc1CNc1ncnc2ccc(-c3c(C)noc3C)cc12	0.7	0.0	i	-2.1	82.0*	81.1*	66.0
COc1ccc(CN2C(=O)C(CC(=O)NCC3CCCCC3)CC(C(=O)N3CCOCC3)=C2C)cc1 (configuration not stated)	.	.	i	-0.9	-12.6	.	.
CCOC(=O)c1c(C)[nH]c(=S)c(C#N)c1-c1ccc(OC)cc1	14.0	225.5	i	2.3	0.4	.	.
CN(C)c1ccc(CNC(=O)CCS(=O)(=O)c2ccc3c(c2)oc(=O)n3C)cc1	1.5	322.2	i	1.1	28.3	.	.
COC[C@H]1CCCN1c1ccc2c(c1)O[C@@H](COCc1ccccc1)CN([C@@H](C)c1ccccc1)S2(=O)=O	.	.	i	.	-8.3	.	.
CCCCNC(=O)C1(C)CCCCN1C(=O)c1ccc(OC)c(C(F)(F)F)c1 (configuration not stated)	.	.	i	-0.9	24.4	.	.
Cc1ccc(Cl)cc1N1CCN(C(=O)COc2ccc(S(=O)(=O)NC(C)C)cc2)CC1	2.7	324.1	i	-1.7	55.8	63.9	41.9
CCOC(=O)C(=O)NNc1ccc(F)cc1	-0.3	287.9	i	0.5	65.2	11.6	-4.5
COc1cccc(-c2csc(N3CCN(CC(=O)NNC(=O)c4ccc(Br)cc4)CC3)n2)c1	0.9	638.3	i	1.4	6.6	.	.
Cc1ccc(NC(=O)[C@@H]2O[C@H](CO)[C@H](O)[C@H](O)[C@H]2O)cc1C(F)(F)F	.	.	i	0.9	-0.5	.	.
CC(C)(C)[C@H]1C=C(C(=O)Nc2ccccc2)O[C@@H](OCCCCO)C1	-0.1	732.2	i	-6.4	65.3	-2.5	-48.3

Screening results (PubChem BioAssay)
